Source: the RNAGym collection of RNA variant scans (doi:10.1126/science.aae0568)
This sample holds only a part of the variants without activity.

B1: tRNA (parent)
chain: GUUCCGUUGGCGUAAUGGUAACGCGUCUCCCUCCUAAGGAGAAGACUGCGGGUUCGAGUCCCGUACGGAACG

Variants of: B1
Assay: yeast fitness relative to wild type (ratio to wild type); higher = fitter; tRNA-Arg(CCU), competitive growth, 37 C, YPD
Outline: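 A pool of Saccharomyces cerevisiae strains, each with a tRNA-Arg(CCU) gene variant at the native genomic locus, was competed in YPD at 37°C for 24 hours across six parallel replicates. The variants had been chemically synthesised at a 3% per-site mutation rate over 69 sites, and gene amplicons before and after competition were read by 100-nucleotide paired-end sequencing. Darwinian fitness relative to wild type rested on changes in genotype frequencies. Genotypes required ≥ 100 starting reads, and estimates < 0.5 were set to 0.5.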
Work on C5G G23A C60U C62G yielded a yeast fitness of at most 0.5. Variant C5G G44A A69U has a yeast fitness of 0.646. C5G C29G U32A A37U showed a yeast fitness of at most 0.5. Variant C5G C11A A14G G25C C29G C60G has a yeast fitness of at most 0.5. For C5G C11A A14G G25C C29G C60A, the yeast fitness was at most 0.5. For C5G G25A A42C G68A, the yeast fitness was at most 0.5. Work on C5G C33A U64A yielded a yeast fitness of at most 0.5. Variant C5G C11U A21G C60A has a yeast fitness of at most 0.5. Variant C5G C22G C55A A65U has a yeast fitness of 0.63. Work on C5G C31U A37G yielded a yeast fitness of 0.592. For C5G G12A U28A A65G, the yeast fitness was 0.703. Work on C5G U7C C11G A40G A57U yielded a yeast fitness of 0.542. C5G U13A A65G showed a yeast fitness of 0.603. For C5G G10A A37C G56A, the yeast fitness was 0.567. In the case of C5G G10A C22U A37C G56A, the yeast fitness is reported as at most 0.5. C5G C11A U19C A20C C33A C61G showed a yeast fitness of 0.676. Work on C5G G25A G48A yielded a yeast fitness of 0.724. Work on C5G C30U G50C yielded a yeast fitness of at most 0.5. C5G G6C G48A gave a yeast fitness of 1.06. For C5G C29A C30U U35A C55G G56C, the yeast fitness was at most 0.5. C5G C62G U64A gave a yeast fitness of at most 0.5. In the case of C5G C11G A40G, the yeast fitness is reported as 0.556. Variant C5G G38A has a yeast fitness of 0.729. C5G C34G C49U G50A showed a yeast fitness of at most 0.5. C5G C22U U26G U32A U35A A69C gave a yeast fitness of at most 0.5. Work on C5G C30U U47A G51A A57G yielded a yeast fitness of at most 0.5. C5G G17A A20C C49G A69C gave a yeast fitness of at most 0.5. With C5G U7G C33A A70U the yeast fitness was 0.57. In the case of C5G C29U C31G G44C, the yeast fitness is reported as 0.556. In the case of C5G G41C A45U, the yeast fitness is reported as 0.583. Variant C5G G12C C24A C33G C49G A65G has a yeast fitness of 0.573. In the case of C5G U7G A57G, the yeast fitness is reported as at most 0.5. C5G G12A C22A U26C C33G U64A G67C gave a yeast fitness of at most 0.5. C5G G58A showed a yeast fitness of 0.957. For C5G G10C G52A U54A C60G, the yeast fitness was 0.629. Work on C5G C22U C31G C60A yielded a yeast fitness of at most 0.5. Work on C5G G39A C49U yielded a yeast fitness of 0.524. With C5G G51A the yeast fitness was 0.78. Variant C5G G51C has a yeast fitness of 0.761. In the case of C5G C30G C33G A37U C61G, the yeast fitness is reported as at most 0.5. C5G G17A C62A gave a yeast fitness of at most 0.5. Variant C5G C31U C33U A57U has a yeast fitness of at most 0.5. Work on C5G C27U G51A yielded a yeast fitness of at most 0.5. C5G C29G G41C A57U gave a yeast fitness of at most 0.5. For C5G G52C C66U, the yeast fitness was at most 0.5. Work on C5G U13G yielded a yeast fitness of 0.703. Work on C5G U7G A14C U19A G58C yielded a yeast fitness of 0.584. Variant C5G C61A C62U A65U A69C has a yeast fitness of at most 0.5. In the case of C5G U7G A20G, the yeast fitness is reported as at most 0.5. Variant C5G G38A A69U has a yeast fitness of 0.559. In the case of C5G C33G A40U, the yeast fitness is reported as at most 0.5. C5G U8C A15G G18C C62U showed a yeast fitness of at most 0.5. For C5G G23A U32C C61A, the yeast fitness was at most 0.5. C5G G63A showed a yeast fitness of 0.843. Variant C5G G63C has a yeast fitness of 0.626. For C5G G6A, the yeast fitness was 0.659. Variant C5G G10C A43U U54C has a yeast fitness of at most 0.5. Work on C5G C49G G51A yielded a yeast fitness of at most 0.5. C5G G50A gave a yeast fitness of 0.835. Work on C5G G50C yielded a yeast fitness of 0.701. In the case of C5G C29G C46G, the yeast fitness is reported as at most 0.5. In the case of C5G G6A C30G, the yeast fitness is reported as at most 0.5. C5G C30A A36G A45C A69U showed a yeast fitness of at most 0.5. Work on C5G C61U U64G yielded a yeast fitness of 0.87. C5G C34A A36U G51C G56A showed a yeast fitness of 0.797. Work on C5G C31G yielded a yeast fitness of 0.824. For C5G C31A, the yeast fitness was 0.79. C5G C62A showed a yeast fitness of 0.697. C5G C62U gave a yeast fitness of 0.79. For C5G C24U G56C, the yeast fitness was at most 0.5. Work on C5G C30U U32A C49G yielded a yeast fitness of at most 0.5. For C5G U7G C33A, the yeast fitness was 0.519. Work on C5G G9C A20U A21G C24G C27G G68A yielded a yeast fitness of at most 0.5. C5G G6C G38C G58U gave a yeast fitness of 0.551. Variant C5G C11G A42G G68A has a yeast fitness of at most 0.5. Variant C5G C30U U32C G44C has a yeast fitness of at most 0.5. Variant C5G C46U A57C has a yeast fitness of 0.552. In the case of C5G C11A A20C C22G C30U C31G C61A G67A, the yeast fitness is reported as at most 0.5. Work on C5G C29U C66U yielded a yeast fitness of 0.57. For C5G U13C C62U, the yeast fitness was 0.602. C5G U7A A20C C46U showed a yeast fitness of at most 0.5. C5G C27G C33U G56A U64C A69U gave a yeast fitness of at most 0.5. In the case of C5G C22A C31U G50U C60U, the yeast fitness is reported as at most 0.5. Work on C5G U13A C22G C29G A40U U54C yielded a yeast fitness of at most 0.5. Work on C5G C11G A42C C49U yielded a yeast fitness of at most 0.5. C5G G6C C49A showed a yeast fitness of at most 0.5. In the case of C5G U7C A20U A43G, the yeast fitness is reported as at most 0.5. In the case of C5G U7C C11G A40G A57U A70U, the yeast fitness is reported as at most 0.5. In the case of C5G C11A U16A A21U G67A, the yeast fitness is reported as at most 0.5. C5G C31G A42U showed a yeast fitness of 0.623. Variant C5G G23C C33U G39A A43C has a yeast fitness of at most 0.5. C5G G68C A69G showed a yeast fitness of 0.54. In the case of C5G G12C C49U, the yeast fitness is reported as 0.584. Work on C5G G6A A15G yielded a yeast fitness of at most 0.5. For C5G G9C A20U A21G C24G C27G, the yeast fitness was 0.577. For C5G C22U C29G, the yeast fitness was 0.659. Work on C5G G12C G18A C24U C29U A36G A69C yielded a yeast fitness of at most 0.5. Variant C5G C34A A36C A42G has a yeast fitness of at most 0.5. Work on C5G G17C G50A A65U yielded a yeast fitness of at most 0.5. With C5G C11U A14G G25C C29G the yeast fitness was at most 0.5. Variant C5G G17C C55U has a yeast fitness of at most 0.5. For C5G C22A U26C C33G G63A, the yeast fitness was at most 0.5. C5G C11G C27G G48A gave a yeast fitness of 0.524. With C5G C24U C46A G68U the yeast fitness was at most 0.5. C5G G23C showed a yeast fitness of 0.695. Work on C5G C46G C49G C62A yielded a yeast fitness of at most 0.5. With C5G A65U the yeast fitness was 0.796. Variant C5G C31A A37C G48A G58C G68C has a yeast fitness of at most 0.5. Variant C5G U8G A43C G48A has a yeast fitness of 0.547. With C5G C34G C62U the yeast fitness was 0.531. Work on C5G G9C U13C A21G yielded a yeast fitness of at most 0.5. Variant C5G G10A A42G C55U A70C has a yeast fitness of at most 0.5. C5G G6A C29U C31G C33G G38A U59G gave a yeast fitness of at most 0.5. C5G C11A A15G G18A C30G G68A showed a yeast fitness of at most 0.5. With C5G G17A C33U A37C A65C the yeast fitness was at most 0.5. Variant C5G C11G A20C C33U C34U has a yeast fitness of at most 0.5. C5G A45U C62U showed a yeast fitness of 0.725. In the case of C5G G17A A20C G38A G58C C66U, the yeast fitness is reported as at most 0.5. C5G G6C C34U G38C gave a yeast fitness of 0.749. With C5G G12C C49U A65C the yeast fitness was 0.726. C5G C30A A40G A70U showed a yeast fitness of at most 0.5. In the case of C5G C11U U47A G68C, the yeast fitness is reported as at most 0.5. C5G U7A C11U C31A A45C gave a yeast fitness of at most 0.5. C5G U8A A20C A43C C46A showed a yeast fitness of at most 0.5. For C5G C61G A65C, the yeast fitness was at most 0.5. C5G G9C U47C A65U gave a yeast fitness of at most 0.5. C5G C24G G50A C60U A69U showed a yeast fitness of at most 0.5. In the case of C5G C30A C31A C49U C55G, the yeast fitness is reported as 0.544. Variant C5G G17C G25A A70G has a yeast fitness of at most 0.5. C5G G39A G52A A70G gave a yeast fitness of at most 0.5. For C5G C33A C34G G50A, the yeast fitness was at most 0.5. In the case of C5G C31A A36C A43C C55G, the yeast fitness is reported as 1.06. C5G G9C G67A showed a yeast fitness of at most 0.5. C5G G9C A36G C46U gave a yeast fitness of at most 0.5. For C5G G6C A15G C62U A65C, the yeast fitness was 0.6. Variant C5G U8A G41C U47A has a yeast fitness of 0.605. Variant C5G G23C C31G C60A A70U has a yeast fitness of at most 0.5. C5G A69C A70U gave a yeast fitness of 0.765. C5G U8C C27G C33G U35A gave a yeast fitness of at most 0.5. For C5G C11G G12A C46U, the yeast fitness was at most 0.5. Variant C5G G17A A20C has a yeast fitness of at most 0.5. Work on C5G G51C A57U C60U yielded a yeast fitness of at most 0.5. In the case of C5G G18A C22U, the yeast fitness is reported as at most 0.5. C5G C27U C49A U54C C60G gave a yeast fitness of at most 0.5. Work on C5G G9C A43G A69G yielded a yeast fitness of at most 0.5. C5G G9A G25C C27U G56A gave a yeast fitness of 0.6. Variant C5G G9C G58C has a yeast fitness of at most 0.5. Work on C5G G17A A20C C49G yielded a yeast fitness of 0.551. C5G C34G C46U C49U gave a yeast fitness of at most 0.5. Variant C5G U7C C34A has a yeast fitness of at most 0.5. Variant C5G G10A C11G U16G C33G C66U has a yeast fitness of at most 0.5. With C5G C24U C66A the yeast fitness was at most 0.5. With C5G C22A C33G U35A C55U the yeast fitness was at most 0.5. C5G G25C G44A showed a yeast fitness of at most 0.5. With C5G G9C A40C G58A the yeast fitness was at most 0.5. C5G C11A A14G G25C C29G C66U gave a yeast fitness of at most 0.5. Variant C5G C30U G67C has a yeast fitness of 0.938. Work on C5G U13A C30U yielded a yeast fitness of 0.56. Variant C5G C31G A57C has a yeast fitness of 0.502. Variant C5G U8G C11G has a yeast fitness of 0.509. Variant C5G U7G C33A A65C has a yeast fitness of at most 0.5. With C5G U8C G18C C61U A65C the yeast fitness was at most 0.5. In the case of C5G G10A, the yeast fitness is reported as 0.804. Variant C5G G50A A65G has a yeast fitness of 0.587. C5G U7A A14U showed a yeast fitness of 0.624. In the case of C5G C24A A42U A57C U64A, the yeast fitness is reported as at most 0.5. C5G C31A C66G gave a yeast fitness of at most 0.5.
